In ChEMBL document CHEMBL4373703 (J Med Chem, 2019):
Values after ≈ are worked out from the molar mass of the structure shown. Active and inactive are the calls of the source. The rule behind the calls is not given here.

Tests used:
[1] = Stability of the compound in plasma (unknown origin) assessed as compound remaining at 4 hrs; type: ADME, cell-free; details: read-out: Stability
[2] = biological target: T1, Tyrosine-protein kinase BTK (Homo sapiens, UniProt Q06187); experiment: Covalent inhibition of N-terminal GST-fused human BTK (2-659(end) amino acids) expressed in baculovirus expression system using FITC-AHA-EEPLYWSFPAKKK-NH2 as substrate incubated for 90 mins by microfluidic off-Chip Mobility Shift Assay
T1 sequence (Q06187 whole entry, the tested form may be a part): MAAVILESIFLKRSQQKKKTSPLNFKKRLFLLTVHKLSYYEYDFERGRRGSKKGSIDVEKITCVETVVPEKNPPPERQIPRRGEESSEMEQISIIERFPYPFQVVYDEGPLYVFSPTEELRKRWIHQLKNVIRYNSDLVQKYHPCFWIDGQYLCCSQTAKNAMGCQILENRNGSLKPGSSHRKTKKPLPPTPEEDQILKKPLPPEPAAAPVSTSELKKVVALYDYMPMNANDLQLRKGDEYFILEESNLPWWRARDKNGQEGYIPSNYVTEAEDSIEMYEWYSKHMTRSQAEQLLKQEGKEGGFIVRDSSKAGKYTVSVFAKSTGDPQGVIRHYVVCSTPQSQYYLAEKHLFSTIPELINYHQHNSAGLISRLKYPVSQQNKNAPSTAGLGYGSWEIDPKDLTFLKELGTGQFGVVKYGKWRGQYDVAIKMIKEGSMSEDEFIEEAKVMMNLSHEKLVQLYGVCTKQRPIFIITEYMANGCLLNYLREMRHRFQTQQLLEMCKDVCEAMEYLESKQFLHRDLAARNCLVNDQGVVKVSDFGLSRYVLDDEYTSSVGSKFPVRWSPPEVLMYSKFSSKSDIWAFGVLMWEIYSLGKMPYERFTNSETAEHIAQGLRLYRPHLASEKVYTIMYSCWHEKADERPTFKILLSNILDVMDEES

[3] = biological target: Epidermal growth factor receptor (Homo sapiens, UniProt P00533); experiment: Inhibition of N-terminal GST-tagged human EGFR (696 to end aminoacids) expressed in baculovirus infected Sf21 cells
Epidermal growth factor receptor, sequence (P00533 whole entry): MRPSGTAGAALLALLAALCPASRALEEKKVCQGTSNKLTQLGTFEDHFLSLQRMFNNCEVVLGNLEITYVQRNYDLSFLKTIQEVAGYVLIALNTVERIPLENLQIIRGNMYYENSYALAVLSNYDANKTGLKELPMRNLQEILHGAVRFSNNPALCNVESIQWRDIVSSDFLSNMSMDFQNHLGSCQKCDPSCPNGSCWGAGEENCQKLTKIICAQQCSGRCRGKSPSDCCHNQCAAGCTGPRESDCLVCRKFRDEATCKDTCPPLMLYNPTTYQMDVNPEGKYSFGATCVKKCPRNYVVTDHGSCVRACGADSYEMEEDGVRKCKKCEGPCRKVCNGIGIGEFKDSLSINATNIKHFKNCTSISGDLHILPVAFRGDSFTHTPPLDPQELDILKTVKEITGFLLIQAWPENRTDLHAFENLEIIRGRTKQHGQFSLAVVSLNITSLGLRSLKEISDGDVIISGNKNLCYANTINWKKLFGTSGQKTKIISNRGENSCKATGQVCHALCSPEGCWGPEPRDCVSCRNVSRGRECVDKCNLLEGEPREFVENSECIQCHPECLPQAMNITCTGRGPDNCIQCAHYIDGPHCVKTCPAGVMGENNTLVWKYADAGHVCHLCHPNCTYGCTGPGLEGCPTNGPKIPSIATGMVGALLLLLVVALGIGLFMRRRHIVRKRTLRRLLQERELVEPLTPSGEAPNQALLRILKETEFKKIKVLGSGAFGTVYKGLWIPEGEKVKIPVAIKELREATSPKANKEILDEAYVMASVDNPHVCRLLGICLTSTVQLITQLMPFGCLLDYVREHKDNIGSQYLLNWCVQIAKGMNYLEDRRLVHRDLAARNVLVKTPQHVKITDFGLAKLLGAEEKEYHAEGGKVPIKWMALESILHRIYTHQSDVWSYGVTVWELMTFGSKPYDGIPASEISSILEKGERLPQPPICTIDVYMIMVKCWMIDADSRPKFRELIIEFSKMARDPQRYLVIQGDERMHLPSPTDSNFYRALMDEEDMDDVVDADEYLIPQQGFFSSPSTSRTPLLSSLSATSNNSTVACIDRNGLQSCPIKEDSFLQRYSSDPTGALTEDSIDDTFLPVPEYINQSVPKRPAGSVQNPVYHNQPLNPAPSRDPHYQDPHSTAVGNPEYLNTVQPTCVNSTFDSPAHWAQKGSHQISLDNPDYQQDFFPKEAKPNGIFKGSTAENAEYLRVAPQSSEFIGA

[4] = biological target: T1, Tyrosine-protein kinase BTK; experiment: Inhibition of BTK in human PBMC cells assessed as reduction in anti-IgM-stimulated CD69 expression on B cells preincubated for 60 mins followed by goat F(ab')2 anti-human IgM stimulation and measured after overnight incubation by flow cytometry; type: cell-based
[5] = Apparent permeability across apical to basolateral side in human Caco2 cells at 1 uM incubated for 2 hrs by LC-MS/MS analysis; type: ADME, cell-based; details: Caco-2
[6] = Efflux ratio in human Caco2 cells; type: ADME, cell-based; details: Caco-2
[7] = Kinetic solubility of the compound; type: physicochemical; details: read-out: Kinetic_solubility
[8] = biological target: Voltage-gated inwardly rectifying potassium channel KCNH2 (Homo sapiens, UniProt Q12809); experiment: Inhibition of human ERG expressed in HEK293 cells at -80 mV holding potential by […]; type: cell-based
Voltage-gated inwardly rectifying potassium channel KCNH2, sequence (Q12809 whole entry): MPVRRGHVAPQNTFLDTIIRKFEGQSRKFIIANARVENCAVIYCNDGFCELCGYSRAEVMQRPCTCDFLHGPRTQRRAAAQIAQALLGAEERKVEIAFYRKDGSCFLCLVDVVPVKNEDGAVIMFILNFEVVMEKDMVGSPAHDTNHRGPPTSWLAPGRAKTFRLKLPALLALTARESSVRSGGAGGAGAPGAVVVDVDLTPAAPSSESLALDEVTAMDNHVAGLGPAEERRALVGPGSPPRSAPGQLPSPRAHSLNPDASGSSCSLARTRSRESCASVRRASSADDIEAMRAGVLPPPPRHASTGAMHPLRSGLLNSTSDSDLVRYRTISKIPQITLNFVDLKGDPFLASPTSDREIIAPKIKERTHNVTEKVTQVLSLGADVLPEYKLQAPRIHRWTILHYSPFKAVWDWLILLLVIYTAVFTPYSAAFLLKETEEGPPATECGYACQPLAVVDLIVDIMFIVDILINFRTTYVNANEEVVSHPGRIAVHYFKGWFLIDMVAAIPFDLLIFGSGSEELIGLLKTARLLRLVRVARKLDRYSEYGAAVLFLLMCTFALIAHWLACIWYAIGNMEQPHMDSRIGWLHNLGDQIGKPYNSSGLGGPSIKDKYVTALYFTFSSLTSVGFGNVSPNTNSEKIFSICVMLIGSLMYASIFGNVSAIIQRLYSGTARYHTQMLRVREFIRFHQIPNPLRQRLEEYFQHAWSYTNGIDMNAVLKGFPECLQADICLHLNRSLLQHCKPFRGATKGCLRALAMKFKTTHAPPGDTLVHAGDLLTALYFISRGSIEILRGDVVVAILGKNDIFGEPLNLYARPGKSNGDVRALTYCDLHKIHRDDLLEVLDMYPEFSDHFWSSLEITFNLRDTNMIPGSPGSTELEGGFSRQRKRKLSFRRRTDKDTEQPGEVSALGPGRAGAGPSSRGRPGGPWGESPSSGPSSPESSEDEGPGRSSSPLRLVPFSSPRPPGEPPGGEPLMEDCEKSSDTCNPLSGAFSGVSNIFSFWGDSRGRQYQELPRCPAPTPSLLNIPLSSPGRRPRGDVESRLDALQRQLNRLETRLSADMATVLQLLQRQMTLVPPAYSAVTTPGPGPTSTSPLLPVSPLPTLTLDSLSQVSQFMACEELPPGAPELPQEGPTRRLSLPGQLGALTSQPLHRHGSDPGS

[9] = Intrinsic clearance in human liver microsomes at 1 uM in presence of NADPH measured up to 30 mins by LC-MS/MS analysis; type: ADME, Microsome; details: read-out: CLH
[10] = biological target: Tyrosine-protein kinase BTK (Homo sapiens, UniProt Q06187, C481S); experiment: Inhibition of BTK Cys481S mutant (unknown origin)
Tyrosine-protein kinase BTK (Homo sapiens, UniProt Q06187, C481S), sequence (Q06187 2-659 C481S limits assumed): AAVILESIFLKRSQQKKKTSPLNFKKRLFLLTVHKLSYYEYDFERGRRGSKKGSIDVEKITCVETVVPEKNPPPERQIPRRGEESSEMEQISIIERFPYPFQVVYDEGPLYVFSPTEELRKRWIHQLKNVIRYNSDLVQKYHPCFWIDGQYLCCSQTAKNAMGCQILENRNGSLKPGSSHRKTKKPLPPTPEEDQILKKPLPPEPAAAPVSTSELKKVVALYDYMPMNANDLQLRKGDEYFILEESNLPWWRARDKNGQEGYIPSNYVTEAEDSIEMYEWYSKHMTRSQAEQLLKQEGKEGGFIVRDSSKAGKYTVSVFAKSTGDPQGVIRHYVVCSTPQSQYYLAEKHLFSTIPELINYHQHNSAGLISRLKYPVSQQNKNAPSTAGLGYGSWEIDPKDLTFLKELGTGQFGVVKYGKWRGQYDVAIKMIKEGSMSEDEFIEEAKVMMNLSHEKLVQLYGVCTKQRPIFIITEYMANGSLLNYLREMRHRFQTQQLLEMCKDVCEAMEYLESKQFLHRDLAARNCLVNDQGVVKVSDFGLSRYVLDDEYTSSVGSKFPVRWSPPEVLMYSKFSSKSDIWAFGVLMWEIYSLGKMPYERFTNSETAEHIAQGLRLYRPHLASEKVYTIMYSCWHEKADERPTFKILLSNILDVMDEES

hERG (KCNH2) = hERG (KCNH2) (Homo sapiens, UniProt Q12809); experiment: Inhibition of human ERG expressed in HEK293 cells at 10 uM at -80 mV holding potential by […] relative to control; type: cell-based; details: HEK293 cells expressing human ERG
hERG (KCNH2), sequence (Q12809 whole entry): as the sequence (Q12809 whole entry) above

Homo sapiens = species on record: Homo sapiens; experiment: Selectivity ratio, ratio of IC50 for EGFR (unknown origin) to IC50 for full length human BTK ([…])
Rattus norvegicus [11] = experiment: Antiarthritic activity in Lewis rat model of collagen-induced arthritis assessed as reduction in ankle histopathological scores at 0.1 mg/kg, po administered via gavage once daily starting from day 6 to day 16 relative to control; design: scale not given: the % may be the effect or the level left
Rattus norvegicus [12] = experiment: Antiarthritic activity in Lewis rat model of collagen-induced arthritis assessed as reduction in ankle swelling at 0.1 mg/kg, po administered via gavage once daily starting from day 6 to day 16 and measured from day 11 to day 17 by caliper method
Mus musculus [13] = experiment: Inhibition of B cell activation in C57BL/6 mouse at 1 mg/kg, po after 0.25 hr relative to control; type: functional; details: Mus musculus, C57BL/6, po, 0.25 h
Mus musculus [14] = experiment: Inhibition of B cell activation in C57BL/6 mouse at 1 mg/kg, po after 1 hr relative to control; type: functional; details: Mus musculus, C57BL/6, po, 1 h
In short: (§1)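 Normal C57BL/6 mice received a single oral dose of 1 mg/kg and were tested in an in vivo B cell stimulation assay. Inhibition of B cell activation was read at 1 h and 24 h after dosing.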

Mus musculus [15] = experiment: Inhibition of B cell activation in C57BL/6 mouse at 1 mg/kg, po after 24 hr relative to control; type: functional; details: Mus musculus, C57BL/6, po, 24 h; in short: as §1
[16] = Cmax in C57BL/6 mouse at 1 mg/kg, po; type: ADME, organism-based; design: dose 1 mg/kg, route oral; details: in vivo

Compound	IC50 [2]	Papp A→B at 2 h, 1 µM [5]	solubility kinetic [7]	microsomal CLint at 1 µM [9]	other results
Nc1ncnc(NCC2CCN(C(=O)CCl)CC2)c1-c1ccc(Oc2ccccc2)cc1	–	–	–	–	remaining at 4 h [1]: 49%
C=CC(=O)Nc1cccc(Nc2ncnc(N)c2-c2ccc(Oc3ccccc3)cc2)c1	4 nM	4.2 ×10⁻⁶ cm/s	16 µM (≈ 6.78 µg/mL)	43 µL/min/mg	IC50 [3]: 4 nM; IC50 [4]: 19 nM; efflux ratio [6]: 1.6; Ki [8]: 530 nM
C=CC(=O)NC1CCCN(c2ncnc(N)c2-c2ccc(Oc3ccccc3)cc2)C1 (stereo not drawn)	1500 nM	–	–	–	–
C=CC(=O)N[C@H]1CC[C@@H](Nc2ncnc(N)c2-c2ccc(Oc3ccccc3)cc2)CC1	–	10 ×10⁻⁶ cm/s	154 µM (≈ 66.1 µg/mL)	41 µL/min/mg	–
C=CC(=O)N1CCC(CNc2ncnc(N)c2-c2cc(F)c(Oc3ccccc3)cc2F)CC1	160 nM	–	–	143 µL/min/mg	–
CC(=O)N1CCC(CNc2ncnc(N)c2-c2ccc(Oc3ccccc3)cc2)CC1	–	–	–	–	IC50 [10]: 8600 to 8700 nM
C=CC(=O)Nc1cccc(-c2c(N)ncnc2Nc2ccc(Oc3ccccc3)cc2)c1	8 nM	–	–	–	IC50 [3]: 1 nM
C=CC(=O)Nc1cccc(Oc2ccnc(N)c2-c2ccc(Oc3ccccc3)cc2)c1	5 nM	–	–	–	inhibition at 10 µM (hERG (KCNH2)): 81%; IC50 [3]: 140 nM; Ratio IC50 (Homo sapiens): 25 to 30
CN(Cc1cnc2nc(N)nc(N)c2n1)c1ccc(C(=O)N[C@@H](CCC(=O)O)C(=O)O)cc1 [METHOTREXATE]	–	–	–	–	Activity (Rattus norvegicus [11]): 60%; Activity (Rattus norvegicus [12]): Active
C=CC(=O)N1CCC(Nc2ncnc(N)c2-c2ccc(Oc3ccccc3)cc2)C1 (single isomer, unassigned)	–	25.2 ×10⁻⁶ cm/s	160 µM (≈ 64.2 µg/mL)	77 µL/min/mg	inhibition at 10 µM (hERG (KCNH2)): 40%
C=CC(=O)N1CCCC(Nc2ncnc(N)c2-c2ccc(Oc3ccccc3)cc2)C1 (single isomer, unassigned)	–	–	–	598 µL/min/mg	inhibition at 10 µM (hERG (KCNH2)): 43%; IC50 [3]: 550 nM
C=CC(=O)Nc1cccc(Oc2ncnc(N)c2-c2ccc(Oc3ccccc3)cc2)c1	2.9 to 3 nM	1.6 ×10⁻⁶ cm/s	< 2.4 µM	277 µL/min/mg	inhibition at 10 µM (hERG (KCNH2)): 3%; IC50 [3]: 78 nM; Ratio IC50 (Homo sapiens): 25 to 30; IC50 [4]: 9.9 nM; efflux ratio [6]: 4.3
C=CC(=O)N1CC2(CC(Nc3ncnc(N)c3-c3ccc(Oc4ccccc4)cc3)C2)C1	–	9.3 ×10⁻⁶ cm/s	153 µM (≈ 65.4 µg/mL)	777 µL/min/mg	Ki [8]: 780 nM
C=CS(=O)(=O)N1CCC(CNc2ncnc(N)c2-c2ccc(Oc3ccccc3)cc2)CC1	–	–	–	–	remaining at 4 h [1]: 16%
C=CC(=O)Nc1cccc(Oc2ncncc2-c2ccc(Oc3ccccc3)cc2)c1	–	–	–	–	inhibition at 10 µM (hERG (KCNH2)): 46%
C=CC(=O)N[C@@H]1CC[C@H](Nc2ncnc(N)c2-c2ccc(Oc3ccccc3)cc2)C1 (relative stereo)	–	23.6 ×10⁻⁶ cm/s	158 µM (≈ 65.6 µg/mL)	202 µL/min/mg	–
C=CC(=O)N[C@@H]1CCC[C@H](Nc2ncnc(N)c2-c2ccc(Oc3ccccc3)cc2)C1 (relative stereo)	–	11.9 ×10⁻⁶ cm/s	134 µM (≈ 57.6 µg/mL)	27 µL/min/mg	Ki [8]: 1800 nM
C=CC(=O)NC12CCC(Nc3ncnc(N)c3-c3ccc(Oc4ccccc4)cc3)(C1)C2	9.9 nM	21.7 ×10⁻⁶ cm/s	110 µM (≈ 47 µg/mL)	36 µL/min/mg	IC50 [4]: 70 nM; efflux ratio [6]: 1.4; Ki [8]: 1300 nM
C=CC(=O)Nc1cccc(Oc2ccncc2-c2ccc(Oc3ccccc3)cc2)c1	44 nM	–	–	–	–

Second part, led by results:

IC50 [2]	Papp A→B at 2 h, 1 µM [5]	solubility kinetic [7]	microsomal CLint at 1 µM [9]	Compound	other results
–	–	–	199 µL/min/mg	C=CC(=O)N1CCC(CNc2ncnc(N)c2-c2ccc(Oc3cccc(F)c3)cc2)CC1	–
150 nM	–	–	143 µL/min/mg	C=CC(=O)N1CCC(CNc2ncnc(N)c2-c2ccc(Oc3ccc(F)cc3)cc2)CC1	–
1200 nM	–	–	–	C=CC(=O)N1CCC(CNc2ncnc(N)c2-c2ccc(C(=O)Nc3ccccc3)cc2)CC1	–
1510 nM	–	–	–	C=CC(=O)N1CCC(Nc2ncnc(N)c2-c2ccc(Oc3ccccc3)cc2)CC1	–
0.2 nM	–	–	–	C#CC(=O)N1CCC(CNc2ncnc(N)c2-c2ccc(Oc3ccccc3)cc2)CC1	remaining at 4 h [1]: 34%
290 nM	–	–	–	Nc1ncnc(NCC2CCN(C(=O)C3=CCC3)CC2)c1-c1ccc(Oc2ccccc2)cc1	IC50 [4]: 290 nM
> 100000 nM	–	–	–	C=CC(=O)N1CCC(CNc2ncnc(N)c2-c2ccc(Oc3ccccc3)cc2C(F)(F)F)CC1	–
730 nM	–	–	688 µL/min/mg	C=CC(=O)N1CCC(CNc2ncnc(N)c2-c2ccc(Oc3ccncc3)cc2)CC1	–
–	9 ×10⁻⁶ cm/s	169 µM (≈ 75.3 µg/mL)	68 µL/min/mg	C=CC(=O)N1CCC(O)(CNc2ncnc(N)c2-c2ccc(Oc3ccccc3)cc2)CC1	inhibition at 10 µM (hERG (KCNH2)): 45%; inhibition in vivo at 1 mg/kg (Mus musculus [13]): 37%; inhibition in vivo at 1 mg/kg (Mus musculus [14]): 42%; inhibition in vivo at 1 mg/kg (Mus musculus [15]): 15%; Cmax [16]: 257 nM
18 nM	–	–	145 µL/min/mg	C=CC(=O)N1CCC(CNc2ncnc(N)c2-c2ccc(Oc3ccc(C)cc3)cc2)CC1	–
